PMC4834983 (Journal of medicinal chemistry, 2015)

Columns and labels:
[1] = test system: G22 cells; assay: 3D spheroid assay; type: cell-based, human; conditions: 5 μM, treated once
[2] = test system: protein tyrosine phosphatase (PTP)1B; assay: Immunoblotting, U251MG glioma cells; type: cell-based, human; conditions: 5 μM
Method in brief: (§1)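 U251MG cells given 5 μM test compound for 0–24 h. Whole-cell lysates of equal total protein immunoblotted for pErk1/2, Erk1/2, pS-Akt, Akt, pJAK2, JAK2, SOCS3 and PTP1B, with β-actin or GAPDH as loading reference.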

[3] = test system: pErk1/2MAPK; assay: Immunoblotting, EGF-stimulated NIH3T3/hEGFR fibroblasts; type: cell-based, mouse; conditions: 5 μM pre-treatment
Method in brief: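 NIH3T3/hEGFR fibroblasts pretreated with or without 5 μM test compound for 3 h, then stimulated with 1 μg/ml EGF for 12 min. Whole-cell lysates, equal total protein, immunoblotted for pStat1/Stat1, pStat5/Stat5 and pErk1/2/Erk1/2.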

[4] = test system: MDA-MB-231 cells; assay: CyQuant cell proliferation assay; type: cell-based, human; conditions: Homo sapiens, MDA-MB-231, 72 h, read-out: IC50 cell proliferation MDA-MB-231
Method in brief: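 CyQuant DNA-dye proliferation assay on cultured cells after 72 h exposure to test compound. Viability expressed relative to DMSO-treated control cells.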

[5] = test system: U251MG cells; assay: Colony survival assay; type: cell-based, human; conditions: 1 μM, treated once
Method in brief: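 Cells seeded as single cells at 250 per well and treated once the next day with test compound (0–5 μM) for 72 h. Grown until large colonies were visible: 1 week for NIH3T3, 2 weeks for U251MG. Colonies stained with crystal violet for 4 h and counted.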

[6] = test system: pStat3; assay: Immunoblotting of pStat3 in patient-derived xenograft cells; type: cell-based, human; conditions: 5 μM, 3 h
Method in brief: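 Glioma patient-derived xenograft G22 cells (DMEM, 5–10% heat-inactivated FBS) given 5 μM test compound for 0–24 h. Whole-cell lysates immunoblotted for pStat3 and Stat3, with GAPDH as loading reference.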

[7] = test system: pYStat3; assay: Immunoblotting of pStat3 in treated U251MG cells; type: cell-based, human; conditions: 5 μM, glioma cells, immunoblotting
Method in brief: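 Whole-cell lysates from U251MG cells given test compound at 5 μM for 0–24 h, or at 0–5 μM for 2 h. Immunoblotted for pY705Stat3 and total Stat3, with GAPDH as loading reference.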

[8] = test system: G12 cells; assay: Growth of glioma patient-derived xenograft cells in vitro; type: cell-based; conditions: Homo sapiens, read-out: inhibitory activity against G12 cell growth
[9] = test system: NIH3T3/v-Src fibroblasts; assay: Trypan blue exclusion viable cell counting; type: cell-based, mouse; conditions: 1 and 2.5 μM
Method in brief: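 Cells in culture treated once with increasing concentrations of test compound for 0–96 h. Harvested every 24 h, and viable cells counted by trypan blue exclusion under phase-contrast microscopy.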

[10] = test system: pStat3; assay: Immunoblots of tumor tissue lysates from treated mice; type: in vivo, mouse; conditions: four-to-five cases out of six
Method in brief: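 After oral dosing, lysates of residual subcutaneous U251MG tumour tissue from treated and 1% DMSO vehicle mice. Immunoblotted for pStat3 and Stat3, with GAPDH as loading reference.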

[11] = test system: U251MG cells; assay: Cell cycle distribution analysis; type: cell-based, human; conditions: 15 h treatment
Method in brief: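 U251MG cells synchronised by double thymidine block (2 mM) and released for 9 h, then given DMSO or 8 μM test compound for 15 h. Fixed overnight at −20 °C in 70% ethanol/3% FBS in PBS. Stained in PI/RNase buffer for 15 min at room temperature, then DNA content measured by flow cytometry.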

[12] = test system: pS-Akt; assay: Immunoblotting, U251MG glioma cells; type: cell-based, human; conditions: 5 μM
Method in brief: as §1

`C/C=C(\C)C(=O)OCC1=C2/C(=C\[C@@]3(C)CC[C@](O)(O3)[C@H](C)C[C@@H]2O)OC1=O` [Compound 22] was tested, and the 3D spheroid growth [1] was “decreased 3D spheroid growth”, the “effect on PTP1B levels” value [2] was “no effects” and the “effect on EGF-stimulated pErk1/2MAPK levels” value [3] was “no effect”. The IC50 [4] was 5.2 to 9.1 µM, the U251MG colony formation [5] was “completely inhibited” and the “effect on Phospho-Stat3 in G22 cells” value [6] was “strongly inhibited”. The “effect on pStat3 in treated tumor cells” value [7] was “strongly inhibited”, the inhibition at 5 µM [8] was 25 to 35% and the “growth of NIH3T3/v-Src over normal NIH3T3 fibroblasts” value [9] was “preferential inhibition of growth”. For the same molecule, the “pStat3 and Stat3 levels in residual tumor tissues” value [10] was “lower”, the cell cycle distribution [11] was “induced G2/M accumulation” and the “effect on pS-Akt levels” value [12] was “no effects”.
